Experimental data reported in PMC4080709 (Science translational medicine, 2014).

How the values were obtained:
[1] = tested on: MeV isolates; experiment: in vitro efficacy testing against a panel of MeV isolates; assay type: cell-based, measles virus
In short: (§1)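 Virus yield reduction: cell-associated progeny titred by TCID₅₀. MeV is handled on Vero-hSLAM cells and CDV on Vero-cSLAM cells. Compound in DMSO. EC₅₀ from four-parameter variable-slope non-linear regression, with 95% asymmetric confidence intervals, from at least three independent experiments per virus. SI = CC₅₀/EC₅₀. MeV panel covers seven endemic genotypes; CDV strains are recombinant 5804PeH and Snyder Hill.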

[2] = tested on: CDV-5804PeH and Snyder Hill isolate; experiment: in vitro efficacy testing against pathogenic CDV strains; assay type: cell-based, canine distemper virus; settings: recombinant CDV-5804PeH and neuroadapted Snyder Hill isolate
In short: as §1

[3] = tested on: established human and animal cell lines and primary human PBMCs; experiment: CytoTox96 non-radioactive cytotoxicity assay; assay type: cell-based
In short: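 CytoTox96 non-radioactive cytotoxicity assay; highest concentration tested 75 µM. Signal normalised to vehicle controls as %-toxicity = 100-((specific_490nm)/([…])*100). CC₅₀ derived from the mean of four replicates. Compound dissolved in DMSO. Cell lines kept at 37°C, 5% CO₂ in DMEM with 7.5% FBS.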

[4] = single-dose oral PK study in ferrets; assay type: in vivo; settings: ferret, single-dose p.o. 50 mg/kg
In short: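 Ferrets given a single oral dose of 50 mg/kg in PEG-200/0.5% methylcellulose (10/90) at time zero, with blood sampled at set time points afterwards. Plasma prepared from heparinised blood. Drug quantified by internal-standard, reversed-phase isocratic HPLC with positive-ion electrospray LC/MS/MS. PK parameters estimated by modelling software.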

[5] = serum protein binding; assay type: in vitro ADME
[6] = shelf-stability at ambient temperature; assay type: physicochemical
[7] = biological target: MeV polymerase complex (Measles virus, UniProt P12576); experiment: minigenome luciferase replicon reporter assay, MeV; assay type: cell-based; settings: 10 µM highest
[8] = biological target: CDV polymerase complex (Canine distemper virus, UniProt P24658); experiment: minigenome luciferase replicon reporter assay, CDV; assay type: cell-based; settings: 10 µM highest
[9] = biological target: RSV polymerase complex (Human respiratory syncytial virus A, UniProt P28887); experiment: minigenome luciferase replicon reporter assay, RSV; assay type: cell-based; settings: 10 µM highest
[10] = tested on: CDV-5804PeH recombinants harboring L resistance mutations; experiment: dose-response inhibition of resistant CDV-5804PeH recombinants; assay type: cell-based, canine distemper virus
In short: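 Candidate L resistance mutations introduced singly into the CDV-5804PeH background by site-directed mutagenesis. Recombinants recovered, and mutations confirmed by RT-PCR and cDNA sequencing. Dose-response inhibition measured as cell-associated viral titres (TCID₅₀ on Vero-cSLAM cells), as mean ± SD of at least three independent experiments. Four-parameter variable-slope regression.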

[11] = tested on: CDV-5804PeH; experiment: oral efficacy in ferrets infected intranasally with lethal CDV-5804PeH; assay type: in vivo, ferret
In short: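 Male and female adult European ferrets without CDV immunity, infected intranasally with 1×10⁵ TCID₅₀ CDV-5804PeH per animal (~10 LD₅₀). Dosing by gastric gavage at 50 mg/kg b.i.d. in PEG200/0.5% methylcellulose (10/90). Post-exposure arm starts 3 days post-infection and runs 14 days; controls receive vehicle. Daily clinical observation. Blood and weights taken days 0, 3, 7, 10, 14, then weekly. Survival analysed by log-rank (Mantel-Cox) test.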

[12] = rat model; cited from earlier work
[13] = cited from earlier work

Sequence of RSV polymerase complex (P28887 whole entry, one chain of several): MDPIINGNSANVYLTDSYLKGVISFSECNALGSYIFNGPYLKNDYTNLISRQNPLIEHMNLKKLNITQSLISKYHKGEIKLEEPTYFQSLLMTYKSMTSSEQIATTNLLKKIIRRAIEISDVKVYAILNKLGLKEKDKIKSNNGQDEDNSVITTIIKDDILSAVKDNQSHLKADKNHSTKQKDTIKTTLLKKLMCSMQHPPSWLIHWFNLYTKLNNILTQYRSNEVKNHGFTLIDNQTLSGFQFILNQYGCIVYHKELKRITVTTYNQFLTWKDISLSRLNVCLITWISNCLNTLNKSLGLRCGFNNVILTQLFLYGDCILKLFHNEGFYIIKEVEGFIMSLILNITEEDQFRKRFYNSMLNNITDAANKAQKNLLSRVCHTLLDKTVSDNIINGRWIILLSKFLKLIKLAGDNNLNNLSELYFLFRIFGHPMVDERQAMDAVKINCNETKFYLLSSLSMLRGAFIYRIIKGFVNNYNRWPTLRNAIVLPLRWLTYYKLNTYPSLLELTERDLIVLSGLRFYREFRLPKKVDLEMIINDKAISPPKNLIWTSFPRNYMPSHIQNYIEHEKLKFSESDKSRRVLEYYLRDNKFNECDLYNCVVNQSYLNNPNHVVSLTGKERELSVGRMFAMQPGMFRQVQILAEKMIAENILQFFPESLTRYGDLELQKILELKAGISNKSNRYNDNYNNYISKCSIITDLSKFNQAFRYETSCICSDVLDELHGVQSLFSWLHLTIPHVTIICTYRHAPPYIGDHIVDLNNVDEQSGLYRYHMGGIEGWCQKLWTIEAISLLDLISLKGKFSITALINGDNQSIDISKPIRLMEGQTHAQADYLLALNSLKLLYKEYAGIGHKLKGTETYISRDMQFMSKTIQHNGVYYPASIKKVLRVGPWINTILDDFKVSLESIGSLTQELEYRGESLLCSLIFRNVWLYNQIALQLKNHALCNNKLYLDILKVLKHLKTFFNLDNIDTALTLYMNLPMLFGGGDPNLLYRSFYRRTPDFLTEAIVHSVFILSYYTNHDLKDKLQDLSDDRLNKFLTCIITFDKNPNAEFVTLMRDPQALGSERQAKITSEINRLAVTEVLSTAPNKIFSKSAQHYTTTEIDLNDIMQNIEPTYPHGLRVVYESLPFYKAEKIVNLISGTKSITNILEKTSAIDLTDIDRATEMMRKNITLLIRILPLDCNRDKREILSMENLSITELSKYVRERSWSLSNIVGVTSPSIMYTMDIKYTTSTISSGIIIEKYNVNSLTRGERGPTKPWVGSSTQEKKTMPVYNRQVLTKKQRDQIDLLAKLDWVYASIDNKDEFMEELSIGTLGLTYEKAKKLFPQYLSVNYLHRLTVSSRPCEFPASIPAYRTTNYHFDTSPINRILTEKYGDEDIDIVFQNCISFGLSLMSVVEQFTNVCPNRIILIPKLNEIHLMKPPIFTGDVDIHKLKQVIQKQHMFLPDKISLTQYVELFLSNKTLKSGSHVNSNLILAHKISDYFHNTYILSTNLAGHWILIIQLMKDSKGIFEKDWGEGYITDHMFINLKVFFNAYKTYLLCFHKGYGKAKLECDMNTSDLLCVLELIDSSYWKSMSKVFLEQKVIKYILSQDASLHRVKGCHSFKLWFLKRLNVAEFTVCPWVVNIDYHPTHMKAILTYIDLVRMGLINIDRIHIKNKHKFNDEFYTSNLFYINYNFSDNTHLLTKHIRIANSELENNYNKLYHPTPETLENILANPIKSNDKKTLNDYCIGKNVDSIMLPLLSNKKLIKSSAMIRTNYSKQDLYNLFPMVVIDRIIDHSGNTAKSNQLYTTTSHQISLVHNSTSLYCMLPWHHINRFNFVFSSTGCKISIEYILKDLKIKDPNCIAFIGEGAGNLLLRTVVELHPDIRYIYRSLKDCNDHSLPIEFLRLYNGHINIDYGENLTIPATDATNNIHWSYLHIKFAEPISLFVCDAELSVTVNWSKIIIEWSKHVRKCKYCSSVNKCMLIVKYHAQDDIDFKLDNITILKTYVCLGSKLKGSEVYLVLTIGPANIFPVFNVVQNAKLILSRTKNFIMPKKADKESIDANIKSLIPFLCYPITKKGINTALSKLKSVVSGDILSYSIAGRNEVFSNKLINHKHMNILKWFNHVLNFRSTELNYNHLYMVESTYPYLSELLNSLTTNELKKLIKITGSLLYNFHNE
Sequence of MeV polymerase complex (P12576 whole entry): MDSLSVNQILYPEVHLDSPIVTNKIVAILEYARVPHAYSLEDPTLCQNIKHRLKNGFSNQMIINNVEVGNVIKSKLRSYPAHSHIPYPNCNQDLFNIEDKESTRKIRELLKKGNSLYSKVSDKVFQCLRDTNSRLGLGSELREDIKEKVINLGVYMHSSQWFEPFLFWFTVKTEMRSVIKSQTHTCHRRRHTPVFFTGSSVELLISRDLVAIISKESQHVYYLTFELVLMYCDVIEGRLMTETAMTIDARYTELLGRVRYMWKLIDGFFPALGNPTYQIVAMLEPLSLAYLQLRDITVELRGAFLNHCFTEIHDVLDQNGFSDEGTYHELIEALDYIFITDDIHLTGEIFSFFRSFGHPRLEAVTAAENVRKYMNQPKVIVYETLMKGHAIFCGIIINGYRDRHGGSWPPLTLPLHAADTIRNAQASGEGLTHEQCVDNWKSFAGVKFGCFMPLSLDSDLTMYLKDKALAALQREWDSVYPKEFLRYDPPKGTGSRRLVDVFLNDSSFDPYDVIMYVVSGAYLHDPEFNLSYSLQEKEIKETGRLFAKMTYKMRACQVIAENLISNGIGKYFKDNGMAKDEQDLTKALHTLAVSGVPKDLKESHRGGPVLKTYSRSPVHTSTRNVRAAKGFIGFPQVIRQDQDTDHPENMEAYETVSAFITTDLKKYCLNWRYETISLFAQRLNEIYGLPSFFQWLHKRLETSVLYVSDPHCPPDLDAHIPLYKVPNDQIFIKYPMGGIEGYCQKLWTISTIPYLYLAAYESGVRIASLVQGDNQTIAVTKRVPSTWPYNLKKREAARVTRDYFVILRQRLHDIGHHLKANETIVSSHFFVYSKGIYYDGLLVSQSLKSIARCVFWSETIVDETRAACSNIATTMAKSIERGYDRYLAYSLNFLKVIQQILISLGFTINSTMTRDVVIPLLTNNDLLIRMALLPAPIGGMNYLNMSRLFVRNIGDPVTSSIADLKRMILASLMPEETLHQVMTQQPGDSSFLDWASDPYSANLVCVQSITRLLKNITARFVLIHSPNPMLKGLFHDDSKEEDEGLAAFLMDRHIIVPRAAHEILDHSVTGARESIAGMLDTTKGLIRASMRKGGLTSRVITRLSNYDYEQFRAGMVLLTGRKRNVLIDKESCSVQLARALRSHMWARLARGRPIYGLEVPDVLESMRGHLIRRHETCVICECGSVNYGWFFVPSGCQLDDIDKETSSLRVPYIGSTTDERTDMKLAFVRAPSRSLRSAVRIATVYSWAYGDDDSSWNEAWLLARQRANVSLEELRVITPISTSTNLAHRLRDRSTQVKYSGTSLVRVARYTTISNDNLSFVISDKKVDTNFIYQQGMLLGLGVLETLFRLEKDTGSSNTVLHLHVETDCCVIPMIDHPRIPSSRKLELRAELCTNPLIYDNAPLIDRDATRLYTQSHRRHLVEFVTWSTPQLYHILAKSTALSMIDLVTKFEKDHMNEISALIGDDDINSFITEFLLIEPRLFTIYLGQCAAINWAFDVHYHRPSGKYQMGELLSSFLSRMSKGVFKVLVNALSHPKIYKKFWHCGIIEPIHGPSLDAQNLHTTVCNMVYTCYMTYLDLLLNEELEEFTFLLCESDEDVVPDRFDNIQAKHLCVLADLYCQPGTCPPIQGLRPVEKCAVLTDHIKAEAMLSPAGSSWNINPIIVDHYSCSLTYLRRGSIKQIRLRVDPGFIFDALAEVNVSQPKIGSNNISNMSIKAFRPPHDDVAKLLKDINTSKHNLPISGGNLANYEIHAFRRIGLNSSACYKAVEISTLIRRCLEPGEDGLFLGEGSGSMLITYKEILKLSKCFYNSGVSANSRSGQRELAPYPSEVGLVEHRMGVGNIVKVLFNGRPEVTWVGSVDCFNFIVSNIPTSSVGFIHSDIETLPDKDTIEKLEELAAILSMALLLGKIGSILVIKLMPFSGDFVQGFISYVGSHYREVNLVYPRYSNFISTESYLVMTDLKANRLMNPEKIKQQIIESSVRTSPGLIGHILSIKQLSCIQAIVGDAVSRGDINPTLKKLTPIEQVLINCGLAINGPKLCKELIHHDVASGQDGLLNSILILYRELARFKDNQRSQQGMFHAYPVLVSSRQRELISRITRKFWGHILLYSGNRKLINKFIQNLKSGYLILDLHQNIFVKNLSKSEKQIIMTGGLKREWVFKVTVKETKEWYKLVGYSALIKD
Sequence of MeV polymerase complex (P03422 whole entry, further chain): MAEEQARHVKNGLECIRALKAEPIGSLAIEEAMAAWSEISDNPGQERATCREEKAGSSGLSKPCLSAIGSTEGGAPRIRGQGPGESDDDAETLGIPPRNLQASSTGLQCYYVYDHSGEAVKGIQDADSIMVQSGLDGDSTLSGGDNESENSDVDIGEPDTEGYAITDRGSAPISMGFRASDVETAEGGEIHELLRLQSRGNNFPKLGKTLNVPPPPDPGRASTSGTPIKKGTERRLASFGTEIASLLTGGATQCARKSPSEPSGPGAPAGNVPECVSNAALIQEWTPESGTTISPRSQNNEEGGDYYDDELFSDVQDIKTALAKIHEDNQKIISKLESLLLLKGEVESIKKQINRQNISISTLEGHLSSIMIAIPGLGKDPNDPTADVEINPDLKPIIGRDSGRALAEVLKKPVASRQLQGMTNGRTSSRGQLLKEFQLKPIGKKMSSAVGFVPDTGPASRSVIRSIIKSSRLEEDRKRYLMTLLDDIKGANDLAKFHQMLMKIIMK

SMILES: Cn1nc(C(F)(F)F)cc1C(=O)Nc1ccc(S(=O)(=O)N2CCCC[C@H]2CCN2CCOCC2)cc1 [ERDRP-0519]
- selectivity indices (SI), CC50/EC50 ([1]; against all MeV targets analyzed): > 200
- antiviral potency ([1]; panel of MeV isolates representing clades currently endemic worldwide): nanomolar
- potency reduction against CDV strains relative to MeV [2]: approximately 2 fold
- cytotoxicity [3]: low cytotoxicity
- peak plasma concentration ([4]; PEG-200/0.5% methylcellulose (10/90)): exceeded 1,500 ng/ml
- peak plasma concentration ([4]; converted from ng/ml): approximately 3.5 µM
- serum protein binding [5]: < 95%
- shelf-stability [6]: exceeded one year without loss of activity
- inhibition of RdRp (replicon reporter) activity [7]: potently inhibited
- inhibition of RdRp (replicon reporter) activity [8]: potently inhibited
- inhibition of RdRp (replicon reporter) activity [9]: not blocked
- increase in EC90 concentration versus standard CDV-5804PeH ([10]; CDV-5804PeH-LG835R): approximately 8 fold
- increase in EC90 concentration versus standard CDV-5804PeH ([10]; CDV-5804PeH-LH589Y): approximately 8 fold
- increase in EC90 concentration versus standard CDV-5804PeH ([10]; CDV-5804PeH-LH816L): approximately 8 fold
- increase in EC90 concentration versus standard CDV-5804PeH ([10]; CDV-5804PeH-LN398D): approximately 2 fold
- increase in EC90 concentration versus standard CDV-5804PeH ([10]; CDV-5804PeH-LT751I): > 20 fold
- increase in EC90 concentration versus standard CDV-5804PeH ([10]; CDV-5804PeH-LT776A): > 20 fold
- PBMC responsiveness (PHA-stimulated proliferation) ([11]; PET group): only transiently impaired
- clinical signs of disease ([11]; PET group): remained subclinical
- humoral response (neutralizing antibodies) ([11]; PET group): strong humoral response
- signs of compound-induced toxicity ([11]; PET group, 50 mg/kg p.o. b.i.d. for 14 days): not observed signs of compound-induced toxicity
- prolongation of survival of treated ferrets ([11]; pre-exposure prophylaxis): up to 2 fold
- animal survival ([11]; prophylactic dosing, 50 mg/kg p.o. b.i.d. from 24 hours pre-infection): significantly prolonged animal survival
- interferon induction levels in PBMCs ([11]; prophylactically treated animals): low interferon induction levels
- clearance of infection ([11]; therapeutically dosed animals, by day 28 pI): completely cleared the infection
- oral availability [12]: 39%
- bidirectional membrane permeability [13]: high
